Data from ChEMBL document CHEMBL4373700, “Synthesis and Structure-Activity Relationship Correlations of Gnidimacrin Derivatives as Potent HIV-1 Inhibitors and HIV Latency Reversing Agents” (J Med Chem, 2019).

Assays:
[1] = tested on: MT4; assay: Cytotoxicity against human MT4 cells measured after 3 days by CytoTox-Glo assay; type: cell-based; conditions: mt4, 72 h
In short: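 MT4 cells cultured with a range of compound concentrations for 3 days. Viability by CytoTox-Glo, run per the manufacturer's protocol. CC50 is the concentration causing a 50% drop in viability.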

[2] = Agonist activity at Protein kinase C in human MT4 cells infected with HIV-1 NL4-3 assessed as inhibition of viral replication measured on day 3 post-infection by Nano-Glo luciferase assay

Structure (SMILES)	CC50 [1]	IC50 [2]
C=C(C)[C@]12C[C@@H](COC(=O)c3ccccc3)[C@@]34OC5(O[C@@H]1[C@@H]3[C@@H]1O[C@]1(CO)[C@@H](O)[C@@]1(O)[C@H]4[C@H]([C@H](C)[C@@H]1OC(=O)c1ccccc1)[C@H](C)CCCCCC[C@H]5OC(=O)c1ccc([N+](=O)[O-])cc1)O2	> 1 nM	> 1 nM
C=C(C)[C@]12C[C@@H](COC(=O)c3ccccc3)[C@@]34OC5(O[C@@H]1[C@@H]3[C@@H]1O[C@]1(CO)[C@@H](OC(=O)c1ccccc1)[C@@]1(O)[C@H]4[C@H]([C@H](C)[C@@H]1OC(=O)c1ccccc1)[C@H](C)CCCCCC[C@H]5O)O2	> 1 nM	> 1 nM
C=C(C)[C@]12C[C@@H](COC(=O)c3ccccc3)[C@@]34OC5(O[C@@H]1[C@@H]3[C@@H]1O[C@]1(CO)[C@@H](O)[C@@]1(O)[C@H]4[C@H]([C@H](C)[C@@H]1OC(=O)/C=C/c1ccccc1)[C@H](C)CCCCCC[C@H]5O)O2	> 1 nM	> 1 nM
C=C(C)[C@]12C[C@@H](COC(=O)c3ccccc3)[C@@]34OC5(O[C@@H]1[C@@H]3[C@@H]1O[C@]1(CO)[C@@H](O)[C@@]1(O)[C@H]4[C@H]([C@H](C)[C@@H]1OC(=O)c1ccccc1)[C@H](C)CCCCCC[C@H]5OC(=O)/C=C/c1ccccc1)O2	> 1 nM	> 1 nM
C=C(C)[C@]12C[C@@H](COC(=O)c3ccccc3)[C@@]34OC5(O[C@@H]1[C@@H]3[C@@H]1O[C@]1(COC(=O)c1ccccc1)[C@@H](O)[C@@]1(O)[C@H]4[C@H]([C@H](C)[C@@H]1OC(=O)c1ccccc1)[C@H](C)CCCCCC[C@H]5OC(=O)c1ccccc1)O2	> 1 nM	> 1 nM
C=C(C)[C@]12C[C@@H](COC(=O)c3ccccc3)[C@@]34OC5(O[C@@H]1[C@@H]3[C@@H]1O[C@]1(CO)[C@@H](O)[C@@]1(O)[C@H]4[C@H]([C@H](C)[C@@H]1OC(=O)c1ccccc1)[C@H](C)CCCCCC[C@H]5OC(C)=O)O2	> 1 nM	0.09 nM
C=C(C)[C@]12C[C@@H](COC(=O)c3ccccc3)[C@@]34OC5(O[C@@H]1[C@@H]3[C@@H]1O[C@]1(COC(C)=O)[C@@H](OC(C)=O)[C@@]1(O)[C@H]4[C@H]([C@H](C)[C@@H]1OC(=O)c1ccccc1)[C@H](C)CCCCCC[C@H]5OC(C)=O)O2	> 1 nM	> 1 nM
C=C(C)[C@]12C[C@@H](COC(=O)c3ccccc3)[C@@]34OC5(O[C@@H]1[C@@H]3[C@@H]1O[C@]1(CO)[C@@H](O)[C@@]1(O)[C@H]4[C@H]([C@H](C)[C@@H]1OC(=O)c1ccc([N+](=O)[O-])cc1)[C@H](C)CCCCCC[C@H]5O)O2	> 1 nM	0.22 nM
C=C(C)[C@]12C[C@@H](COC(=O)c3ccccc3)[C@@]34OC5(O[C@@H]1[C@@H]3[C@@H]1O[C@]1(CO)[C@@H](O)[C@@]1(O)[C@H]4[C@H]([C@H](C)[C@@H]1O)[C@H](C)CCCCCC[C@H]5O)O2	> 1 nM	> 1 nM
C=C(C)[C@]12C[C@@H](COC(=O)c3ccccc3)[C@@]34OC5(O[C@@H]1[C@@H]3[C@@H]1O[C@]1(COC(=O)CC(C)(C)C(=O)O)[C@@H](O)[C@@]1(O)[C@H]4[C@H]([C@H](C)[C@@H]1OC(=O)c1ccccc1)[C@H](C)CCCCCC[C@H]5O)O2	> 1 nM	> 1 nM
C=C(C)[C@]12C[C@@H](COC(=O)c3ccccc3)[C@@]34OC5(O[C@@H]1[C@@H]3[C@@H]1O[C@]1(COC(=O)/C=C/c1ccc(OC)cc1)[C@@H](O)[C@@]1(O)[C@H]4[C@H]([C@H](C)[C@@H]1OC(=O)c1ccccc1)[C@H](C)CCCCCC[C@H]5O)O2	> 1 nM	> 1 nM
